Data reported in ChEMBL document CHEMBL2157978, “Design, synthesis, and biological evaluation of nonsteroidal cycloalkane[d]isoxazole-containing androgen receptor modulators” (J Med Chem, 2012).
Active and inactive are the calls of the source. The rule behind the calls is not given here.

Assays:
[1] = target: T1, Androgen receptor (Homo sapiens) (UniProt P10275); assay: Agonist activity at wild type human androgen receptor expressed in COS-1 cells co-transfected with pSG5 assessed as effect on testosterone induced luciferase activity at 10 uM after 18 hrs relative untreated control; type: functional, cell-based
T1 sequence (whole entry): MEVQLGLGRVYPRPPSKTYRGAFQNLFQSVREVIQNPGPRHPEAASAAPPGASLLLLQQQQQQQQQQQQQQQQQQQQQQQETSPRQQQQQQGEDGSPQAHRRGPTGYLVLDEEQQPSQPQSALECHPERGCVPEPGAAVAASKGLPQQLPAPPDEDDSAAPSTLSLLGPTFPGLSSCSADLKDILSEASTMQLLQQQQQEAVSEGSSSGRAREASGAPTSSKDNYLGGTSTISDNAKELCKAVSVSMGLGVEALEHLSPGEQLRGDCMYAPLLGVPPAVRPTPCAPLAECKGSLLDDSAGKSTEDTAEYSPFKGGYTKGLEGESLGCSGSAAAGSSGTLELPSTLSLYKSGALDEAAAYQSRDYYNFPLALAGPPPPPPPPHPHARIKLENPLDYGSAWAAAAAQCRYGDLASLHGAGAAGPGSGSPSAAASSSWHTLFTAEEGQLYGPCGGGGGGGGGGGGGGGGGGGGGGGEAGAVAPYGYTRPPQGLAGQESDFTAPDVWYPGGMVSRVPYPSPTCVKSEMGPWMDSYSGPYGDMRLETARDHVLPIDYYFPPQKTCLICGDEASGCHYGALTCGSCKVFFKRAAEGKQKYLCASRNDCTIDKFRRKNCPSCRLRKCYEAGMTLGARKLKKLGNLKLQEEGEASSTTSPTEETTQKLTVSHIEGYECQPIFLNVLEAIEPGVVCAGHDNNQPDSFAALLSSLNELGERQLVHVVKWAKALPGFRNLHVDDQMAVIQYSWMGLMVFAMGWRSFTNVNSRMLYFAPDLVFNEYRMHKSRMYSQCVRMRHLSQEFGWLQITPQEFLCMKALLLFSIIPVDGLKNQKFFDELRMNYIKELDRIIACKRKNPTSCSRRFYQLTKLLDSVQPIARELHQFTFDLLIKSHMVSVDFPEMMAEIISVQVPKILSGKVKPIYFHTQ

[2] = target: Luciferin 4-monooxygenase (Photinus pyralis) (UniProt P08659); assay: Inhibition of Photinus pyralis recombinant luciferase at 10 uM incubated for 20 mins
Chain of Luciferin 4-monooxygenase (Photinus pyralis) (P08659 whole entry): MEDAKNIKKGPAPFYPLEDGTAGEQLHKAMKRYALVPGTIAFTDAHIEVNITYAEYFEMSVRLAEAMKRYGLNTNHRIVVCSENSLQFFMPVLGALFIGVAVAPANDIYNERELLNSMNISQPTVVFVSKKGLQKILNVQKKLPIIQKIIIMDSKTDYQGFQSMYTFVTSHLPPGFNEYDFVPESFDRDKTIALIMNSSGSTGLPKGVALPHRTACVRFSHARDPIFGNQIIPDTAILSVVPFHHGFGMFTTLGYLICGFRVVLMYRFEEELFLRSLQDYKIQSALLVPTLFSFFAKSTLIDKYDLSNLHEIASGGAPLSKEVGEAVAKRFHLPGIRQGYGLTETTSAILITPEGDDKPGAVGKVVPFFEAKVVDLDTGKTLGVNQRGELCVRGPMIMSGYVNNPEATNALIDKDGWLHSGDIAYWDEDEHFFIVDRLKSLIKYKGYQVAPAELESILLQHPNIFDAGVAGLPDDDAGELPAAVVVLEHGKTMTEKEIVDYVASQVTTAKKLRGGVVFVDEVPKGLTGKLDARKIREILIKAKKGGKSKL
How it was run: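 Purified firefly luciferase diluted to 0.1 μg/mL in 1x Reporter Lysis Buffer, with compound added from ethanol stocks (10⁻³–10⁻⁷ mol/L dilutions) in triplicate. Incubated 20 min at rt, then luciferase substrate added and luminescence read. Blank (lysis buffer) and ethanol-vehicle controls were included.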

Androgen receptor = target: T2, Androgen receptor (Homo sapiens, UniProt P10275); assay: Displacement of [3H]R1881 from wild type human androgen receptor expressed in COS-1 cells co-transfected with pSG5 after 2 hrs by scintillation assay
T2 sequence (P10275 whole entry): T1 sequence (whole entry)

Row | SMILES | Activity [1] | inhibition [2] | IC50 (Androgen receptor) [nM]
1 | c1ccc(C2=NOC3CCCCC23)cc1 (cis isomer) | inactive | inactive | 
2 | O=[N+]([O-])c1ccc(C2=NOC3CCCCCCC23)cc1C(F)(F)F (racemic) | inactive | inactive | 708
3 | c1ccc(C2=NOC3CCCCC23)cc1 (stereo not drawn) | inactive | inactive | 
4 | Fc1ccc(C2=NOC3CCCCC23)c(C(F)(F)F)c1 (stereo not drawn) [listing 1 of 2 here] |  |  | 977
5 | O=[N+]([O-])c1ccc(C2=NOC3CCCCCC23)cc1C(F)(F)F (racemic) | inactive | inactive | 105
6 | O=[N+]([O-])c1ccc(C2=NOC3CCCCCCC23)c(C(F)(F)F)c1 (cis isomer) [listing 1 of 2 here] |  |  | 741
7 | Clc1ccccc1C1=NOC2CCCCC12 (cis isomer) | inactive | inactive | 
8 | O=[N+]([O-])c1ccc(C2=NO[C@@H]3CCCCC[C@H]23)c(C(F)(F)F)c1 | inactive | inactive | 309
9 | N#Cc1ccc(C2=NO[C@@H]3CCC[C@H]23)cc1C(F)(F)F | inactive | inactive | 224
10 | Clc1cccc(C2=NOC3CCCCC23)c1 (cis isomer; cis) | inactive | inactive | 
11 | Fc1ccc(C2=NOC3CCCCCCC23)cc1C(F)(F)F (cis isomer; 8f) [listing 1 of 2 here] | inactive | inactive | 
12 | Fc1ccc(C2=NOC3CCCC23)c(C(F)(F)F)c1 (cis isomer; 5g) [listing 1 of 2 here] |  |  | 1350
13 | Clc1ccc(C2=NOC3CCCCC23)cc1 (cis isomer) | inactive | inactive | 
14 | N#Cc1ccc(C2=NOC3CCCCCC23)c(C(F)(F)F)c1 (stereo not drawn) [listing 1 of 2 here] |  |  | 1150
15 | Fc1ccc(C2=NOC3CCCCCCC23)c(C(F)(F)F)c1 (cis isomer; cis) [listing 1 of 2 here] | inactive | inactive | 
16 | N#Cc1ccc(C2=NOC3CCCCCC23)cc1C(F)(F)F (racemic) | inactive | inactive | 43.7
17 | c1ccc2c(C3=NOC4CCCCC34)cccc2c1 (stereo not drawn) | inactive | inactive | 
18 | O=[N+]([O-])c1ccc(C2=NOC3CCCCC23)cc1 (racemic) | inactive | inactive | 
19 | COc1ccccc1C1=NOC2CCCCC12 (racemic) | inactive | inactive | 
20 | Fc1ccccc1C1=NOC2CCCCC12 (stereo not drawn) | inactive | inactive | 

Row | SMILES | Activity [1] | inhibition [2] | IC50 (Androgen receptor) [nM]
21 | N#Cc1ccc(C2=NOC3CCCCC23)c(C(F)(F)F)c1 (cis isomer) [listing 1 of 2 here] |  |  | 1780
22 | N#Cc1ccc(C2=NOC3CCCCC23)cc1 (stereo not drawn) | inactive | inactive | 
23 | N#Cc1cccc(C2=NOC3CCCCC23)c1C(F)(F)F (cis isomer) [listing 1 of 2 here] | inactive | inactive | 
24 | Fc1ccc(C2=NOC3CCCCC23)c(C(F)(F)F)c1 (cis isomer) [listing 1 of 2 here] |  |  | 1150
25 | N#Cc1ccc(C2=NOC3CCCCCCC23)c(C(F)(F)F)c1 (stereo not drawn) [listing 1 of 2 here] |  |  | 2000
26 | COc1cccc(C2=NOC3CCCCC23)c1 (stereo not drawn) | inactive | inactive | 
27 | COc1ccc(C2=NOC3CCCCC23)cc1 (cis isomer) | inactive | inactive | 
28 | Fc1ccc(C2=NOC3CCCCCCC23)cc1C(F)(F)F (cis isomer; cis) [listing 1 of 2 here] |  |  | 2820
29 | Fc1ccc(C2=NOC3CCCCCCC23)cc1C(F)(F)F (cis isomer; 8f) [listing 2 of 2 here] |  |  | 5890
30 | Fc1ccc(C2=NOC3CCCCC23)cc1 (cis isomer) | inactive | inactive | 
31 | Clc1ccc(C2=NOC3CCCCC23)cc1 (stereo not drawn) | inactive | inactive | 
32 | O=[N+]([O-])c1ccc(C2=NOC3CCCCCCC23)c(C(F)(F)F)c1 (stereo not drawn) [listing 1 of 2 here] |  |  | 776
33 | N#Cc1ccc(C2=NOC3CCCCCCC23)c(C(F)(F)F)c1 (cis isomer) [listing 1 of 2 here] |  |  | 646
34 | N#Cc1ccc(C2=NOC3CCCCC23)c(C(F)(F)F)c1 (stereo not drawn) [listing 1 of 2 here] |  |  | 1150
35 | N#Cc1cccc(C2=NOC3CCCCC23)c1C(F)(F)F (stereo not drawn) [listing 1 of 2 here] |  |  | 64.6
36 | Fc1ccc(C2=NOC3CCCC23)c(C(F)(F)F)c1 (cis isomer; 5g) [listing 2 of 2 here] | inactive | inactive | 
37 | Fc1ccc(C2=NOC3CCCC23)c(C(F)(F)F)c1 (cis isomer; cis) [listing 1 of 2 here] |  |  | 1550
38 | Fc1ccc(C2=NOC3CCCCCCC23)cc1C(F)(F)F (cis isomer; cis) [listing 2 of 2 here] | inactive | inactive | 
39 | COc1ccc(C2=NOC3CCCCC23)cc1 (stereo not drawn) | inactive | inactive | 
40 | Clc1cccc(C2=NOC3CCCCC23)c1 (cis isomer; 6n) | inactive | inactive | 

Row | SMILES | Activity [1] | inhibition [2] | IC50 (Androgen receptor) [nM]
41 | Fc1ccc(C2=NOC3CCCCC23)cc1 (stereo not drawn) | inactive | inactive | 
42 | Fc1ccc(C2=NOC3CCCCCCC23)c(C(F)(F)F)c1 (cis isomer; 8g) | inactive | inactive | 
43 | N#Cc1ccc(C2=NOC3CCCCC23)c(C(F)(F)F)c1 (stereo not drawn) [listing 2 of 2 here] | inactive | inactive | 
44 | N#Cc1ccc(C2=NOC3CCCCCC23)c(C(F)(F)F)c1 (cis isomer) [listing 1 of 2 here] |  |  | 1000
45 | Fc1ccc(C2=NOC3CCCCC23)c(C(F)(F)F)c1 (cis isomer) [listing 2 of 2 here] | inactive | inactive | 
46 | Fc1ccc(C2=NOC3CCCC23)c(C(F)(F)F)c1 (cis isomer; cis) [listing 2 of 2 here] | inactive | inactive | 
47 | N#Cc1ccc(C2=NOC3CCCCCCC23)c(C(F)(F)F)c1 (stereo not drawn) [listing 2 of 2 here] | inactive | inactive | 
48 | N#Cc1ccc(C2=NOC3CCCCCC23)c(C(F)(F)F)c1 (cis isomer) [listing 2 of 2 here] | inactive | inactive | 
49 | N#Cc1ccc(C2=NOC3CCCCCC23)c(C(F)(F)F)c1 (stereo not drawn) [listing 2 of 2 here] | inactive | inactive | 
50 | Fc1ccc(C2=NOC3CCCCC23)c(C(F)(F)F)c1 (stereo not drawn) [listing 2 of 2 here] | inactive | inactive | 
51 | Fc1cccc(C2=NOC3CCCCC23)c1 (racemic) | inactive | inactive | 
52 | N#Cc1cccc(C2=NOC3CCCCC23)c1C(F)(F)F (cis isomer) [listing 2 of 2 here] |  |  | 79.4
53 | N#Cc1ccc(C2=NOC3CCCCCCC23)c(C(F)(F)F)c1 (cis isomer) [listing 2 of 2 here] | inactive | inactive | 
54 | O=[N+]([O-])c1ccc(C2=NOC3CCCCCCC23)c(C(F)(F)F)c1 (cis isomer) [listing 2 of 2 here] | inactive | inactive | 
55 | O=[N+]([O-])c1ccc(C2=NOC3CCCCCCC23)c(C(F)(F)F)c1 (stereo not drawn) [listing 2 of 2 here] | inactive | inactive | 
56 | Clc1ccccc1C1=NOC2CCCCC12 (stereo not drawn) | inactive | inactive | 
57 | N#Cc1ccc(C2=NOC3CCCCC23)c(C(F)(F)F)c1 (cis isomer) [listing 2 of 2 here] | inactive | inactive | 
58 | c1ccc2c(C3=NOC4CCCCC34)cccc2c1 (cis isomer) | inactive | inactive | 
59 | Fc1ccc(C2=NOC3CCCCCCC23)c(C(F)(F)F)c1 (cis isomer; cis) [listing 2 of 2 here] |  |  | 13200
60 | N#Cc1cccc(C2=NOC3CCCCC23)c1C(F)(F)F (stereo not drawn) [listing 2 of 2 here] | inactive | inactive | 
